Assay results: ChEMBL document CHEMBL4765426, “Design, synthesis and in vitro anti-influenza A virus evaluation of novel quinazoline derivatives containing S-acetamide and NH-acetamide moieties at C-4” (Eur J Med Chem, 2020)
pIC50: −log10 of the molar value. Activity calls are given as the source filed them.

Experiments:
[1] = Selectivity index, ratio of CC50 for human HEK293T cells to IC50 for Influenza A virus A/WSN/33(H1N1) infected in HEK293T-Gluc cells; assay type: toxicity, cell-based; details: read-out: Ratio CC50/IC50
Influenza A virus [2] = experiment: Antiviral activity against Influenza A virus A/WSN/33(H1N1) infected in HEK293T-Gluc cells pretreated for 2 hrs followed by viral infection and measured after 24 hrs by Gaussia luciferase reporter gene assay; assay type: functional, organism-based; details: A/WSN/1933(H1N1), HEK-293T
How it was run: (§1)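 Reporter cells were HEK293T cells stably transfected with pLenti6-Gluc, which constitutively expresses negative-strand Gaussia luciferase RNA that becomes positive-strand on IAV infection. Cells were infected with A/WSN/33 or A/PR/8/1934 (H1N1). Antiviral activity was read as Gluc signal, and IC50 values were derived. Ribavirin served as positive control.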

[3] = Cytotoxicity against human HEK293T cells assessed as reduction in cell viability after 48 hrs by CCK8 assay; assay type: cell-based, HEK-293T
Influenza A virus [4] = experiment: Antiviral activity against Influenza A virus A/WSN/33(H1N1) infected in HEK293T-Gluc cells assessed as inhibition of virus infection at 10 uM pretreated for 2 hrs followed by viral infection and measured after 24 hrs by Gaussia luciferase reporter gene assay; assay type: functional; details: A/WSN/1933(H1N1), HEK-293T, time 26 hrs
How it was run: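 A single-concentration screen at 10 μM was run against A/WSN/33 (H1N1) in HEK293T-Gluc reporter cells. These cells carry a stably transfected pLenti6-Gluc construct expressing negative-strand Gaussia luciferase RNA that is converted to positive strand upon infection. Inhibition ratio of infection was read from Gluc activity.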

Influenza A virus [5] = experiment: Antiviral activity against Influenza A virus A/PR/8/34 (H1N1) infected in HEK293T-Gluc cells pretreated for 2 hrs followed by viral infection and measured after 24 hrs by Gaussia luciferase reporter gene assay; assay type: functional, organism-based; details: A/Puerto Rico/8/1934(H1N1), HEK-293T; how it was run: as §1
[6] = Cytotoxicity against human A549 cells assessed as reduction in cell viability after 48 hrs by CCK8 assay; assay type: cell-based
[7] = AUMC (0 to t) in Sprague-Dawley rat at 1.25 mg/kg, iv measured up to 24 hrs by HPLC analysis; assay type: ADME, organism-based; details: in vivo
How it was run: (§2)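 Male Sprague-Dawley rats (n = 3 per route) received a single intravenous dose (1.25 mg/kg) or a single oral dose (25 mg/kg). Plasma concentrations were followed over time, and PK parameters were derived from them. Values are reported as mean ± deviation.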

[8] = AUMC (0 to infinity) in Sprague-Dawley rat at 1.25 mg/kg, iv measured up to 24 hrs by HPLC analysis; assay type: ADME, organism-based; details: in vivo; how it was run: as §2
[9] = AUC (0 to t) in Sprague-Dawley rat at 1.25 mg/kg, iv measured up to 24 hrs by HPLC analysis; assay type: ADME, organism-based; design: route intravenous, dose 1.25 mg/kg, time <=24; details: in vivo; how it was run: as §2
Influenza A virus [10] = experiment: Antiviral activity against Influenza A virus A/WSN/33(H1N1) infected in HEK293T cells co-transfected with NP/PA/PB1/PB2/pol-LUC/SV40-Renilla assessed as inhibition of viral RNA transcription and replication at 2.5 uM after 24 hrs by mini-genome replicon system based luciferase assay; assay type: functional, A/WSN/1933(H1N1); design: scale not given: the % may be the effect or the level left
How it was run: (§3)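 In the mini-genome replicon assay, HEK293T cells were transfected with pCAGGS plasmids encoding PB2, PB1, PA and NP, plus pol-LUC and SV40-Renilla, with or without compound (1.25 or 2.5 μM). Firefly and Renilla luciferase were measured 24 h post-transfection and compared against negative control (p<0.01 threshold).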

[11] = AUMC (0 to t) in Sprague-Dawley rat at 25 mg/kg, po measured up to 24 hrs by HPLC analysis; assay type: ADME, organism-based; details: in vivo; how it was run: as §2
[12] = Oral bioavailability in Sprague-Dawley rat at 25 mg/kg measured up to 24 hrs by HPLC analysis; assay type: ADME, organism-based; details: in vivo; how it was run: as §2
[13] = Initial plasma concentration in Sprague-Dawley rat at 1.25 mg/kg, iv measured up to 24 hrs by HPLC analysis; assay type: ADME, organism-based; how it was run: as §2
[14] = Elimination rate constant in Sprague-Dawley rat at 1.25 mg/kg, iv measured up to 24 hrs by HPLC analysis; assay type: ADME, organism-based; details: in vivo; how it was run: as §2
[15] = Cmax in Sprague-Dawley rat at 1.25 mg/kg, iv measured up to 24 hrs by HPLC analysis; assay type: ADME, organism-based; design: route intravenous, dose 1.25 mg/kg, time <=24; details: in vivo; how it was run: as §2
Influenza A virus [16] = experiment: Antiviral activity against Influenza A virus A/WSN/33(H1N1)) infected in A549 cells assessed as reduction in viral yield at 2.5 uM preincubated before viral infection by time of addition assay; assay type: functional, organism-based; details: A/WSN/1933(H1N1)
How it was run: (§4)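 For time-of-addition, A549 cells were inoculated with single-cycle A/WSN/33 (H1N1) virus at MOI 0.2, and compound was added at 2.5 μM. Viral yield was measured as Gluc activity at 11 h post-infection. DMSO served as negative control and ribavirin (30 μM) as positive control.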

[17] = AUC (0 to infinity) in Sprague-Dawley rat at 25 mg/kg, po measured up to 24 hrs by HPLC analysis; assay type: ADME, organism-based; design: route oral, dose 25 mg/kg, time <=24; details: in vivo; how it was run: as §2
[18] = Mean residence time in Sprague-Dawley rat at 25 mg/kg, po measured up to 24 hrs by HPLC analysis; assay type: ADME, organism-based; details: in vivo; how it was run: as §2
Influenza A virus [19] = experiment: Antiviral activity against Influenza A virus A/WSN/33(H1N1) infected in HEK293T cells co-transfected with NP/PA/PB1/PB2/pol-LUC/SV40-Renilla assessed as inhibition of viral RNA transcription and replication after 24 hrs by mini-genome replicon system based luciferase assay; assay type: functional, organism-based; details: A/WSN/1933(H1N1), dose 1.25-2.5 µM; how it was run: as §3
[20] = Cmax in Sprague-Dawley rat at 25 mg/kg, po measured up to 24 hrs by HPLC analysis; assay type: ADME, organism-based; design: route oral, dose 25 mg/kg, time <=24; details: in vivo; how it was run: as §2
[21] = Half life in Sprague-Dawley rat at 25 mg/kg, po measured up to 24 hrs by HPLC analysis; assay type: ADME, organism-based; details: in vivo; how it was run: as §2
[22] = Clearance in Sprague-Dawley rat at 1.25 mg/kg, iv measured up to 24 hrs by HPLC analysis; assay type: ADME, organism-based; details: in vivo; how it was run: as §2
[23] = Half life in Sprague-Dawley rat at 1.25 mg/kg, iv measured up to 24 hrs by HPLC analysis; assay type: ADME, organism-based; details: in vivo; how it was run: as §2
[24] = Elimination rate constant in Sprague-Dawley rat at 25 mg/kg, po measured up to 24 hrs by HPLC analysis; assay type: ADME, organism-based; details: in vivo; how it was run: as §2
[25] = Tmax in Sprague-Dawley rat at 25 mg/kg, po measured up to 24 hrs by HPLC analysis; assay type: ADME, organism-based; details: in vivo; how it was run: as §2
[26] = AUC (0 to t) in Sprague-Dawley rat at 25 mg/kg, po measured up to 24 hrs by HPLC analysis; assay type: ADME, organism-based; design: route oral, dose 25 mg/kg, time <=24; details: in vivo; how it was run: as §2
[27] = Volume of distribution at steady state in Sprague-Dawley rat at 1.25 mg/kg, iv measured up to 24 hrs by HPLC analysis; assay type: ADME, organism-based; details: in vivo, read-out: Vdss; how it was run: as §2
[28] = AUC (0 to infinity) in Sprague-Dawley rat at 1.25 mg/kg, iv measured up to 24 hrs by HPLC analysis; assay type: ADME, organism-based; design: route intravenous, dose 1.25 mg/kg, time <=24; details: in vivo; how it was run: as §2
[29] = Mean residence time in Sprague-Dawley rat at 1.25 mg/kg, iv measured up to 24 hrs by HPLC analysis; assay type: ADME, organism-based; details: in vivo; how it was run: as §2
Influenza A virus [30] = experiment: Antiviral activity against Influenza A virus A/WSN/33(H1N1)) infected in A549 cells assessed as inhibition of virus replication at early stage at 2.5 uM after 2 to 4 hrs post infection by time of addition assay; assay type: functional, organism-based; details: A/WSN/1933(H1N1), time 2-4 hrs; how it was run: as §4
[31] = AUMC (0 to infinity) in Sprague-Dawley rat at 25 mg/kg, po measured up to 24 hrs by HPLC analysis; assay type: ADME, organism-based; details: in vivo; how it was run: as §2

O=C(CNc1nc(N2CCc3ccccc3C2)nc2ccccc12)Nc1ccc2ccccc2c1
selectivity ratio [1]: > 29.1 | pIC50 (Influenza A virus [2]): 5.46 | CC50 at 48 h [3]: > 100 µM

O=C(COc1cccc2ccccc12)Nc1ccc(F)cc1
selectivity ratio [1]: > 19.1 | inhibition at 10 µM (Influenza A virus [4]): 78% | pIC50 (Influenza A virus [2]): 5.28 | CC50 at 48 h [3]: > 100 µM

O=C(CNc1nc(N2CCCC2)nc2ccccc12)Nc1cc(Cl)cc(Cl)c1
selectivity ratio [1]: 1.75 | pIC50 (Influenza A virus [2]): 5.04 | pIC50 (Influenza A virus [5]): 6.02 | CC50 at 48 h [3]: 15.9 µM | CC50 at 48 h [6]: 5.92 µM

O=C(CNc1nc(N2CCc3ccccc3C2)nc2ccccc12)NCc1ccccc1
selectivity ratio [1]: 4.3 | pIC50 (Influenza A virus [2]): 5.16 | pIC50 (Influenza A virus [5]): 6.92 | CC50 at 48 h [3]: 29.4 µM | CC50 at 48 h [6]: 12.8 µM

NC(=O)c1ncn([C@@H]2O[C@H](CO)[C@@H](O)[C@H]2O)n1 [RIBAVIRIN]
selectivity ratio [1]: > 6.51 | CC50 at 48 h [3]: > 100 µM

O=C(CNc1nc(N2CCCC2)nc2ccccc12)NCc1ccco1
selectivity ratio [1]: > 2.54 | pIC50 (Influenza A virus [2]): 4.40 | CC50 at 48 h [3]: > 100 µM

O=C(CNc1nc(N2CCCC2)nc2ccccc12)Nc1ccc2ccccc2c1
AUMCt [7]: 18 hr.hr.ng/ml | AUMC [8]: 30.6 hr.hr.ng/ml | AUC(0-t) at 24 h [9]: 34.9 ng·h/mL | Activity (Influenza A virus [10]): 80% | AUMCt [11]: 313 hr.hr.ng/ml | bioavailability [12]: 22.5% | C0 at 24 h [13]: 80.8 ng/mL | k el at 24 h [14]: 0.000286 s⁻¹ | selectivity ratio [1]: 46.5 | Cmax [15]: 58 ng/mL | Activity (Influenza A virus [16]): inactive | AUC(0-inf) [17]: 183 ng·h/mL | MRT [18]: 191 min | Activity (Influenza A virus [19]): Dose-dependent effect | inhibition at 10 µM (Influenza A virus [4]): 99.8% | Cmax [20]: 78.6 ng/mL | half-life [21]: 135 min | clearance [22]: 557 mL/min/kg | half-life [23]: 40.8 min | pIC50 (Influenza A virus [2]): 5.89 | k el at 24 h [24]: 8.89e-05 s⁻¹ | pIC50 (Influenza A virus [5]): 6.20 | Tmax [25]: 19.8 min | AUC(0-t) at 24 h [26]: 157 ng·h/mL | Vd [27]: 26.6 L/kg | AUC(0-inf) [28]: 39.2 ng·h/mL | CC50 at 48 h [3]: 59.9 µM | MRT [29]: 47.4 min | Activity (Influenza A virus [30]): Active | AUMC [31]: 553 hr.hr.ng/ml | CC50 at 48 h [6]: 4.77 µM

CCN(CC)c1nc(SCC(=O)Nc2ccccc2)c2ccccc2n1
selectivity ratio [1]: > 13.9 | pIC50 (Influenza A virus [2]): 5.14 | pIC50 (Influenza A virus [5]): 5.77 | CC50 at 48 h [3]: > 100 µM | CC50 at 48 h [6]: > 100 µM
